Assay results: ChEMBL document CHEMBL1127457, “Nonpeptide renin inhibitors with good intraduodenal bioavailability and efficacy in dog” (J Med Chem, 1994)

Key:
Renin [1] = target: T1, Renin (Homo sapiens, UniProt P00797); test: Tested in vitro for its ability to inhibit the human plasma renin; assay type: cell-free
T1 sequence (P00797 whole entry): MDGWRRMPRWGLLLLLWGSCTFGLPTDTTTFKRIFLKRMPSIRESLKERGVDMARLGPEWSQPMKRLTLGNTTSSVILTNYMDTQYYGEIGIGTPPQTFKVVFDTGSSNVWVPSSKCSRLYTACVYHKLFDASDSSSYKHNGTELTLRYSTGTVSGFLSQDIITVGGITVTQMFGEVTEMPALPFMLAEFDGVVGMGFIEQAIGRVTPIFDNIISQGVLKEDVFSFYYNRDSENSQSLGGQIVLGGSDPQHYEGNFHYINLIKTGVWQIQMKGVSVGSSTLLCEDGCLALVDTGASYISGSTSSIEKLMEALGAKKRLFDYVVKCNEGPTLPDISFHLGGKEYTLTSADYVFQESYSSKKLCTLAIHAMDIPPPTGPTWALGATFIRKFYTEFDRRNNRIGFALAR
How it was run: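 IC50 against renin in plasma from the named species (dog, ferret, human, rat); single determination in most cases.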

[2] = Partition coefficient (logD6.5); details: octanol/water, pH 6.5
[3] = Partition coefficient (logD7.4); details: octanol/water, pH 7.4
Renin [4] = target: T1, Renin; test: Tested in vitro for its ability to inhibit the human plasma renin at pH of 7.4; assay type: cell-free
[5] = Average area under curve for the compound at 10 mg/kg dose after intraduodenal administration to rat; details: in vivo
[6] = Average area under curve for the compound at 1 mg/kg dose after intravenous administration to rat; details: in vivo
[7] = Oral bioavailability in rat; details: in vivo, intraduodenal, 10 mg/kg
[8] = Average peak plasma concentration of compound after 10 mg/kg intraduodenal administration to rat
[9] = Average peak plasma concentration of compound after 1 mg/kg intravenous administration to rat

Row | IC50 (Renin [1]) | logD [2] | logD [3] | IC50 (Renin [4]) | SMILES | further results
1 | 1.3 nM | – | – | – | CCCC[C@H](O[C@@H](Cc1ccccc1)C(=O)N1CCC(OCOC)CC1)C(=O)N[C@@H](CC1CCCCC1)[C@@H](O)C[C@H](C(=O)NCCCNC(=NC#N)SC)C(C)C | –
2 | 7.9 nM | 2.9 | 3.5 | – | CCCC[C@H](N[C@@H](Cc1ccccc1)C(=O)N1CCC(OCOC)CC1)C(=O)N[C@@H](CC1CCCCC1)[C@@H](O)C[C@H](C(=O)NCCCNCCO)C(C)C | –
3 | – | – | – | 2.6 nM | CCCC[C@H](O[C@@H](Cc1ccccc1)C(=O)N1CCC(OCOC)CC1)C(=O)N[C@@H](CC1CCCCC1)[C@@H](O)C[C@H](C(=O)NCCNC(C)=O)C(C)C | –
4 | 12 nM | 2.3 | 2.8 | – | CCCC[C@H](N[C@@H](Cc1ccccc1)C(=O)N1CCC(OCOC)CC1)C(=O)N[C@@H](CC1CCCCC1)[C@@H](O)C[C@H](C(=O)NCC(=O)O)C(C)C | –
5 | – | 2.4 | 1.8 | 4.5 nM | CCCC[C@H](O[C@@H](Cc1ccccc1)C(=O)N1CCC(OCOC)CC1)C(=O)N[C@@H](CC1CCCCC1)[C@@H](O)C[C@H](C(=O)NCCCN)C(C)C | –
6 | 8.4 nM | – | – | – | CCCC[C@H](N[C@@H](Cc1ccccc1)C(=O)N1CCC(OCOC)CC1)C(=O)N[C@@H](CC1CCCCC1)[C@@H](O)C[C@H](C(=O)NCC[N+]1([O-])CCOCC1)C(C)C | –
7 | 21 nM | – | – | – | CCCC[C@H](N[C@@H](Cc1ccccc1)C(=O)N1CCC(OCOC)CC1)C(=O)N[C@@H](CC1CCCCC1)[C@@H](O)C[C@H](C(=O)NCC(=O)OCc1ccccc1)C(C)C | –
8 | – | – | – | 8.4 nM | CCCC[C@H](O[C@@H](Cc1ccccc1)C(=O)N1CCC(OCOC)CC1)C(=O)N[C@@H](CC1CCCCC1)[C@@H](O)C[C@H](C(=O)NCc1nn[nH]n1)C(C)C | –
9 | – | – | – | 4.3 nM | CCCC[C@H](O[C@@H](Cc1ccccc1)C(=O)N1CCC(OCOC)CC1)C(=O)N[C@@H](CC1CCCCC1)[C@@H](O)C[C@H](C(=O)NCCCCN)C(C)C | –
10 | 23 nM | – | – | – | CCCC[C@H](N[C@@H](Cc1ccccc1)C(=O)N1CCC(OCOC)CC1)C(=O)N[C@@H](CC1CCCCC1)[C@@H](O)C[C@H](C(=O)NCCC(=O)OCc1ccccc1)C(C)C | –
11 | – | – | – | 2 nM | CCCC[C@H](O[C@@H](Cc1ccccc1)C(=O)N1CCC(OCOC)CC1)C(=O)N[C@@H](CC1CCCCC1)[C@@H](O)C[C@H](C(=O)NCCCNC(N)=O)C(C)C | –
12 | 12 nM | – | – | – | CCCC[C@H](N[C@@H](Cc1ccccc1)C(=O)N1CCC(OCOC)CC1)C(=O)N[C@@H](CC1CCCCC1)[C@@H](O)C[C@H](C(=O)NCC(C)(C)N)C(C)C | –
13 | – | – | – | 11 nM | CCCC[C@H](O[C@@H](Cc1ccccc1)C(=O)N1CCC(OCOC)CC1)C(=O)N[C@@H](CC1CCCCC1)[C@@H](O)C[C@H](C(=O)NCCNC(=O)OCc1ccccc1)C(C)C | –
14 | – | – | – | 3.9 nM | CCCC[C@H](O[C@@H](Cc1ccccc1)C(=O)N1CCC(OCOC)CC1)C(=O)N[C@@H](CC1CCCCC1)[C@@H](O)C[C@H](C(=O)NCCN)C(C)C | –
15 | – | 4.6 | 4.5 | 1.5 nM | CCCC[C@H](O[C@@H](Cc1ccccc1)C(=O)N1CCC(OCOC)CC1)C(=O)N[C@@H](CC1CCCCC1)[C@@H](O)C[C@H](C(=O)NCCCNC(N)=NC#N)C(C)C | –
16 | – | > 5 | > 5 | 2.2 nM | CCCC[C@H](O[C@@H](Cc1ccccc1)C(=O)N1CCC(OCOC)CC1)C(=O)N[C@@H](CC1CCCCC1)[C@@H](O)C[C@H](C(=O)NCCNC(N)=S)C(C)C | –
17 | 17 nM | – | – | – | CCCC[C@H](N[C@@H](Cc1ccccc1)C(=O)N1CCC(OCOC)CC1)C(=O)N[C@@H](CC1CCCCC1)[C@@H](O)C[C@H](C(=O)NCCNC(=O)OCc1ccccc1)C(C)C | –
18 | 6.3 nM | – | – | – | CCCC[C@H](N[C@@H](Cc1ccccc1)C(=O)N1CCC(OCOC)CC1)C(=O)N[C@@H](CC1CCCCC1)[C@@H](O)C[C@H](C(=O)NCC(C)(C)NCCO)C(C)C | AUC [5]: 66.3 ng·h/mL; AUC [6]: 477 ng·h/mL; bioavailability [7]: 1%; Cmax ([8]; plasma): 80 ng/mL; Cmax ([9]; plasma): 3480 ng/mL
19 | – | – | – | 2.5 nM | CCCC[C@H](O[C@@H](Cc1ccccc1)C(=O)N1CCC(OCOC)CC1)C(=O)N[C@@H](CC1CCCCC1)[C@@H](O)C[C@H](C(=O)NCCCNC(N)=S)C(C)C | –
20 | 8.4 nM | – | – | – | CCCC[C@H](N[C@@H](Cc1ccccc1)C(=O)N1CCC(OCOC)CC1)C(=O)N[C@@H](CC1CCCCC1)[C@@H](O)C[C@H](C(=O)NCCC(=O)O)C(C)C | –

Row | IC50 (Renin [1]) | logD [2] | logD [3] | IC50 (Renin [4]) | SMILES | further results
21 | – | – | – | 3.3 nM | CCCC[C@H](O[C@@H](Cc1ccccc1)C(=O)N1CCC(OCOC)CC1)C(=O)N[C@@H](CC1CCCCC1)[C@@H](O)C[C@H](C(=O)NCCCCN1CCOCC1)C(C)C | –
22 | 9.5 nM | 2.7 | 3.3 | – | CCCC[C@H](N[C@@H](Cc1ccccc1)C(=O)N1CCC(OCOC)CC1)C(=O)N[C@@H](CC1CCCCC1)[C@@H](O)C[C@H](C(=O)NCCCN)C(C)C | –
23 | – | – | – | 2.8 nM | CCCC[C@H](O[C@@H](Cc1ccccc1)C(=O)N1CCC(OCOC)CC1)C(=O)N[C@@H](CC1CCCCC1)[C@@H](O)C[C@H](C(=O)NCCNC(N)=O)C(C)C | –
24 | – | 4.3 | 4.3 | 2.4 nM | CCCC[C@H](O[C@@H](Cc1ccccc1)C(=O)N1CCC(OCOC)CC1)C(=O)N[C@@H](CC1CCCCC1)[C@@H](O)C[C@H](C(=O)NCCCNC(C)=O)C(C)C | –
25 | 6.8 nM | 1.9 | 2.8 | – | CCCC[C@H](O[C@@H](Cc1ccccc1)C(=O)N1CCC(OCOC)CC1)C(=O)N[C@@H](CC1CCCCC1)[C@@H](O)C[C@H](C(=O)NCCC(=O)O)C(C)C | –
26 | – | 3.9 | 4 | 1.1 nM | CCCC[C@H](O[C@@H](Cc1ccccc1)C(=O)N1CCC(OCOC)CC1)C(=O)N[C@@H](CC1CCCCC1)[C@@H](O)C[C@H](C(=O)NCCNc1n[nH]c(N)n1)C(C)C | –
27 | – | 2.7 | 3.5 | 4.7 nM | CCCC[C@H](O[C@@H](Cc1ccccc1)C(=O)N1CCC(OCOC)CC1)C(=O)N[C@@H](CC1CCCCC1)[C@@H](O)C[C@H](C(=O)NCC(C)(C)N)C(C)C | –
28 | 11 nM | – | – | – | CCCC[C@H](N[C@@H](Cc1ccccc1)C(=O)N1CCC(OCOC)CC1)C(=O)N[C@@H](CC1CCCCC1)[C@@H](O)C[C@H](C(=O)NCCNCCO)C(C)C | –
29 | – | 4.3 | 4.2 | 1.7 nM | CCCC[C@H](O[C@@H](Cc1ccccc1)C(=O)N1CCC(OCOC)CC1)C(=O)N[C@@H](CC1CCCCC1)[C@@H](O)C[C@H](C(=O)NCCCNc1nnc(N)[nH]1)C(C)C | –
30 | 9.7 nM | – | – | – | CCCC[C@H](N[C@@H](Cc1ccccc1)C(=O)N1CCC(OCOC)CC1)C(=O)N[C@@H](CC1CCCCC1)[C@@H](O)C[C@H](C(=O)NCCN)C(C)C | –
31 | – | 4.5 | 4.4 | 3.1 nM | CCCC[C@H](O[C@@H](Cc1ccccc1)C(=O)N1CCC(OCOC)CC1)C(=O)N[C@@H](CC1CCCCC1)[C@@H](O)C[C@H](C(=O)NCCNc1noc(N)n1)C(C)C | –
32 | 14 nM | > 5 | > 5 | – | CCCC[C@H](N[C@@H](Cc1ccccc1)C(=O)N1CCC(OCOC)CC1)C(=O)N[C@@H](CC1CCCCC1)[C@@H](O)C[C@H](C(=O)NCc1ccccc1)C(C)C | AUC [5]: 1100 ng·h/mL; AUC [6]: 1540 ng·h/mL; bioavailability [7]: 7%; Cmax ([8]; in vivo): 930 ng/mL; Cmax ([9]; in vivo): 1660 ng/mL
33 | – | 2.5 | 1.8 | 6 nM | CCCC[C@H](O[C@@H](Cc1ccccc1)C(=O)N1CCC(OCOC)CC1)C(=O)N[C@@H](CC1CCCCC1)[C@@H](O)C[C@H](C(=O)NCCCNCCO)C(C)C | –
34 | – | > 5 | > 5 | 9.2 nM | CCCC[C@H](O[C@@H](Cc1ccccc1)C(=O)N1CCC(OCOC)CC1)C(=O)N[C@@H](CC1CCCCC1)[C@@H](O)C[C@H](C(=O)NCC/N=C(\NC#N)SC)C(C)C | –
35 | – | > 5 | > 5 | 1.8 nM | CCCC[C@H](O[C@@H](Cc1ccccc1)C(=O)N1CCC(OCOC)CC1)C(=O)N[C@@H](CC1CCCCC1)[C@@H](O)C[C@H](C(=O)NCCNC(N)=NC#N)C(C)C | –
36 | 40 nM | > 5 | > 5 | – | CCCC[C@H](N[C@@H](Cc1ccccc1)C(=O)N1CCC(OCOC)CC1)C(=O)N[C@@H](CC1CCCCC1)[C@@H](O)C[C@H](C(=O)NCCC1CCCCC1)C(C)C | AUC [5]: 37 ng·h/mL; AUC [6]: 82 ng·h/mL; bioavailability [7]: 4%; Cmax ([8]; plasma): 30 ng/mL; Cmax ([9]; plasma): 140 ng/mL
37 | – | – | – | 12 nM | CCCC[C@H](O[C@@H](Cc1ccccc1)C(=O)N1CCC(OCOC)CC1)C(=O)N[C@@H](CC1CCCCC1)[C@@H](O)C[C@H](C(=O)NCCC(=O)OCC)C(C)C | –
38 | – | 4.4 | 4.4 | 1.3 nM | CCCC[C@H](O[C@@H](Cc1ccccc1)C(=O)N1CCC(OCOC)CC1)C(=O)N[C@@H](CC1CCCCC1)[C@@H](O)C[C@H](C(=O)NCCC/N=C(/NC)NC#N)C(C)C | –
39 | – | > 5 | > 5 | 5.9 nM | CCCC[C@H](O[C@@H](Cc1ccccc1)C(=O)N1CCC(OCOC)CC1)C(=O)N[C@@H](CC1CCCCC1)[C@@H](O)C[C@H](C(=O)NCC(C)(C)N1CCOCC1)C(C)C | –
40 | – | – | – | 4.3 nM | CCCC[C@H](O[C@@H](Cc1ccccc1)C(=O)N1CCC(OCOC)CC1)C(=O)N[C@@H](CC1CCCCC1)[C@@H](O)C[C@H](C(=O)NCCCNC(=O)OCc1ccccc1)C(C)C | –
